Source: PubChem (Columbia University Molecular Screening Center)
The sample as a whole holds a higher share of hits than the screen did.
INS promoter act = TRM-6 insulin promoter activation | TRM-6 cells (human fetal islet line), insulin promoter eGFP reporter, imaging; plate-scaled: unstimulated 0, stimulated control 100 | activation, % at 2 µM | actives 0.81% (n = 130,000);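 active means activation at 2 µM above a set limit, confirmed on inspection of the cell images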;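 further: share of cells whose green reporter signal exceeds an intensity cutoff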
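Assay system: TRM-6 human fetal islet cells, insulin promoter–eGFP reporter; Also added: 0.75 µM tamoxifen as reporter inducer; Schedule: 15 h tamoxifen pre-treatment, 48 h compound treatment at 37 °C; Signal: fixed-cell fluorescence microscopy, eGFP plus Hoechst; Read-out: percent activation from GFP-positive cell fraction; Control set: stimulated and unstimulated wells.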
* marks the source's active call; other numbers are inactive results; [ ] = remark or other dose.

SMILES | INS promoter act
Cn1c(=O)[nH]c(=O)c2c1nc(N1CCOCC1)n2CCCSc1ncccn1 | -6.5
CC(SC(=S)N1CCCC1)C(=O)O (configuration not stated) | -6.7
COc1cc2c3nnc(-c4ccc(F)cc4)c-3cn(Cc3cccc(F)c3)c2cc1OC | 809.1*
CC(C(=O)N1CCOCC1)N1C(=O)c2ccccc2C1=O (configuration not stated) | 282.4
Cc1cc(N=Nc2ccccc2)c(NCC(O)C(O)C(O)CO)cc1C (configuration not stated) | -82.3
Cc1cc(OCC(=O)N2CCOCC2)cc2oc(=O)c3ccccc3c12 | 423.5*
O=C(Nn1cnnc1)c1cc2c(s1)CCCCC2 | -76.9
CCN(CC)CC(=O)N1c2ccccc2Sc2ccc(Cl)cc21 | 262.2
NC(=O)C1(N2CCCCC2)CCN(C(=O)c2cccn3c(=O)c4cc(Cl)ccc4nc23)CC1 | 150.0*
Cc1ccnc(NC(=O)c2cccc(NS(=O)(=O)c3ccccc3C)c2)c1 | 6.7
COc1cccc(-c2nc(CCl)cs2)c1OC | -7.1
COc1ccccc1OCCn1cc(/C=N/n2cnnc2)c2ccccc21 | -7.1
Cc1ccccc1C(=O)NC(=S)Nc1ccccc1N1CCCC1 | -2.9
COC(=O)C1=C(C)N(CCCC(=O)O)C(=O)NC1c1ccc(-c2ccccc2)cc1 (configuration not stated) | 0.0
Cc1cc(C(=O)NCCCn2ccnc2)sc1-c1ccccc1 | 530.8*
C=CCN1C(=O)/C(=C\C=C2\N(C)c3ccccc3C2(C)C)SC1=S | 614.3*[fluoresces]
O=C(CC1NCCc2ccccc21)Nc1ccccc1 (configuration not stated) | 7.3
c1ccc(-c2nc3nc4ccccc4nc3n2Cc2ccco2)cc1 | 200.0*
Cc1ccccc1NC(=O)c1cc(C(=O)c2cc(Cl)ccc2O)cn(-c2ccccc2C)c1=O | 4.8
N#CC1=C(N)Oc2n[nH]c(-c3cccs3)c2C1C1CCCCC1 (configuration not stated) | 110.0*
CC(=O)Nc1cccc(C(=O)NC(C)c2ccc(S(N)(=O)=O)cc2)c1 (configuration not stated) | -9.4
COc1cccc(-c2csc3nc[nH]c(=O)c23)c1 | -88.6
Cc1ccc(N2CCN(C(=O)c3ccccc3NC(=O)c3ccccc3C(=O)O)CC2)cc1 | 0.0
COC(=O)CCN(C(=O)c1cc([N+](=O)[O-])cc([N+](=O)[O-])c1)c1ccccn1 | 0.0
COc1ccc(Oc2nccc(-c3ccccc3)c2C#N)cc1 | 4.4
SMILES | INS promoter act
CCC(C)C(=O)N1c2ccccc2C(=C2SC(C(=O)OC)=C(C(=O)OC)S2)C(=S)C1(C)C (configuration not stated) | -4.5
Nc1c(C(=O)Nc2nc3ccccc3s2)sc2nc(-c3cccs3)ccc12 | 196.2*
Cc1ccc(NCC(O)C(O)C(O)CO)cc1C (configuration not stated) | 426.7*
O=C(C1CCCN(c2ncccn2)C1)N1CCc2ccccc21 (configuration not stated) | 3.3
Cc1c(O)c(=O)ccn1Cc1ccccc1 | 257.1*
N=c1c2c(-c3ccccc3)c(-c3ccccc3)n(Cc3ccco3)c2ncn1CCO | 326.7
O=S(=O)([O-])CCC[n+]1c(/C=C\Nc2ccccc2)oc2ccc(-c3ccccc3)cc21 | 376.2*
COc1cccc(CNC(=O)CCC2CCCN(Cc3cc4ccccc4o3)C2)c1 (configuration not stated) | 104.3
CCN1C(=O)/C(=c2/s/c(=C3\SC(C)=C(C)N3CC)c(=O)n2CC)N(c2ccccc2)C1=S | 368.8
COC(CNC(=O)c1cc(-c2ccncc2)nc2ccc(S(=O)(=O)N3CCOCC3)cc12)OC | 0.0
COC(=O)c1c(NC(=O)c2ccco2)sc(C(=O)N(C)C)c1C | 104.7
COc1cc(/C=C(\C#N)c2nc3ccccc3[nH]2)cc(Br)c1OCc1ccc(F)cc1 | -6.7
CCn1nnc(NC(=O)c2ccccc2Br)n1 | -35.7
CCCC(C(=O)NCc1ccco1)N(C(=O)CNS(=O)(=O)c1ccccc1)c1ccc(OC)cc1 (configuration not stated) | 122.2
CCN(C(=O)CN1CCOCC1)C1(C)C(=O)c2ccccc2C1=O | -7.7
Nc1nncn1C(=O)CCCN1C(=O)c2ccccc2C1=O | 268.8
OCCC1CN(CC(c2ccccc2)c2ccccc2)CCN1C1CCCC1 (configuration not stated) | 0.0
CCOC(=O)c1cnn(C(=O)c2ccccc2)c1N | -81.8
Cc1ccccc1Cn1c(=O)n(CC2CCC(C(=O)NCCc3ccccc3)CC2)c(=O)c2ccccc21 (configuration not stated) | 0.0
Cc1cc(C)n2nc(N)c(N=Nc3cccc(Cl)c3)c2n1 | -61.5
CCOC(=O)N1CCN(CC(O)COc2ccc(C)cc2C(C)(C)C)CC1 (configuration not stated) | -7.4
Cc1ccc(N(C(=O)Cn2nnc(-c3ccccc3)n2)C(C(=O)NC2CCCCC2)c2ccccn2)cc1C (configuration not stated) | 343.8*
Cc1c(Cl)cccc1NC(=O)CSCC(N)=O | 207.7
CCN(CC)C(=O)Cn1cc(C(=O)C(=O)N2CC=C(c3ccccc3)CC2)c2ccccc21 | 153.8
c1ccc2c(c1)OCCOCCOCCOCCOc1ccccc1OCCOCCOCCO2 | 160.6
SMILES | INS promoter act
Cc1cc(O)ccc1N=Cc1c(C(F)(F)F)[nH][nH]c1=O | -5.9
O=C(CSc1ncn[nH]1)NC1CCCc2ccccc21 (configuration not stated) | 0.0
CCOC(=O)C1=C(C)Nc2ccccc2N=C1NC(=O)Cc1ccc(Cl)c(Cl)c1 | 190.5
O=C(c1cnn2c(C(F)F)cc(-c3ccccc3)nc12)N1CCN2CCCC2C1 (configuration not stated) | 104.5
N/C(=N\OC(=O)c1ccc(Br)cc1)c1ccccc1 | -3.3
COc1cc(S(=O)(=O)N2CCOCC2)cc(C(=O)c2nccn2C)c1OC | 9.1
O=C(CSc1nnc(Cc2cccs2)n1Cc1ccco1)Nc1cc(Cl)cc(Cl)c1 | 0.0
COc1cc(CNc2nnnn2C)ccc1OCc1c(F)cccc1Cl | -5.3
CCCNC(=O)C12CCC(C)(C(=O)C1Br)C2(C)C (configuration not stated) | -5.9
Cc1c(NC(=O)C(C)OC(=O)[C@@H](NC(=O)c2ccccc2)C(C)C)c(=O)n(-c2ccccc2)n1C (some centres not stated) | 4.7
COc1ccc(Nc2ccc([N+](=O)[O-])cc2[N+](=O)[O-])cc1 | -5.9
O=c1c2ccccc2nc(-c2ccco2)n1Cc1ccccc1 | 0.0
CC(=O)Oc1cccc(N2C(=O)c3ccc(C(=O)Nc4c[nH]c(=O)[nH]c4=O)cc3C2=O)c1 | 214.3*
O=C(CCn1cnnn1)Nc1ccc(Cl)c(Cl)c1 | 106.7
c1ccc(-c2nnc3sc(CN4CCc5ccccc54)cn23)cc1 | 100.9
COc1cc(/C=C/C(=O)O)ccc1OCc1cnc(Cl)s1 | 0.0
CC1=NN(c2ccccc2)C(=O)/C1=C\N1CC(C)OC(C)C1 (configuration not stated) | -3.3
Nc1nnc(C(c2ccccc2)c2ccccc2)s1 | 0.0
Cn1nc(C(=O)Nc2ccc(S(=O)(=O)N3CCCCC3)cc2)ccc1=O | -7.1
CCOC(=O)c1c(C)c(C(=O)NCc2cccnc2)c(C)n1CC | -9.4
COCCSc1nnc(NC(=O)c2cc(C(=O)OC)cc([N+](=O)[O-])c2)s1 | 7.1
O=C(NCCN1CCCCCC1)c1ccc(N2CCCC2=O)cc1 | -8.6
CC(c1ccco1)N(C(=O)c1ccc(C#N)cc1)c1ccccn1 (configuration not stated) | -7.1
COc1ccc(C2NC(=O)NC(C)=C2C(C)=O)cc1 (configuration not stated) | 128.6
O=C(C1=NN(c2ccccc2)C2C(=O)N(c3ccccc3Cl)C(=O)C12)c1ccccc1 (configuration not stated) | 188.9
CC(C)C(NC(=O)C12CC3CC(CC(C3)C1)C2)C(=O)N/N=C/C1=C(N2CCOCC2)C(=C\c2ccc([N+](=O)[O-])cc2)/CC1 (configuration not stated) | 175.9
